{
  "source": "ChEMBL document CHEMBL3997766",
  "about": "“Synthesis and pre-clinical studies of new amino-acid ester thiazolide prodrugs” (Eur J Med Chem, 2017)",
  "key": {"Plasma [1]": {"tested_on": "Plasma", "test": "Drug metabolism in Sprague-Dawley rat assessed as tizoxanide-glucuronide level in plasma administered via oral gavage qd for 28 consecutive days", "type": "ADME", "summary_of_the_method": "(§1)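 In a sub-acute study, Sprague-Dawley rats were dosed once daily for 28 consecutive days at 10, 30 or 75 mg/kg, given as a yellow suspension. There were four groups of up to 30 rats each (15M/15F) to assess systemic exposure.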"}, "Canis familiaris [2]": {"tested_on": "Canis familiaris", "test": "Toxicity in Beagle dog assessed as emesis at 25 mg/kg, po administered as gelatin capsule once daily for 28 days measured on day 29 followed by 2 weeks recovery period measured on day 43", "type": "organism-based, Canis lupus familiaris", "conditions": "in vivo", "summary_of_the_method": "(§2)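 Sub-acute study in Beagle dogs dosed orally by gelatin capsule at 5, 15 and 25 mg/kg once a day for 28 consecutive days.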"}, "Rattus norvegicus [3]": {"tested_on": "Rattus norvegicus", "test": "Toxicity in Sprague-Dawley rat assessed as eosinophilic cytoplasmic bodies in epithelial cells of duodenum at 75 mg/kg administered as oral gavage qd for 28 consecutive days measured on day 29 by microscopic method", "type": "organism-based", "conditions": "in vivo", "summary_of_the_method": "(§3)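 Sub-acute study in Sprague-Dawley rats dosed orally with a suspension at 10, 30 and 75 mg/kg once daily for 28 consecutive days. Four groups of up to 30 rats each (15M/15F).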"}, "Rattus norvegicus [4]": {"tested_on": "Rattus norvegicus", "test": "Toxicity in Sprague-Dawley rat assessed as hemorrhage in stomach at 30 to 75 mg/kg administered as oral gavage qd for 28 consecutive days measured on day 29 by microscopic method", "type": "organism-based", "conditions": "in vivo", "summary_of_the_method": "(§4)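 Sub-acute study in Sprague-Dawley rats: 10, 30 or 75 mg/kg given orally once a day for 28 consecutive days as a yellow suspension. There were 4 groups of up to 30 rats each (15M/15F), including a control. Body weight, clinical observations and terminal findings were assessed.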"}, "Rattus norvegicus [5]": {"tested_on": "Rattus norvegicus", "test": "Toxicity in Sprague-Dawley rat assessed as increase in serum chloride level at 30 mg/kg administered as oral gavage qd for 28 consecutive days followed by 2 weeks recovery period measured on day 43", "type": "organism-based", "conditions": "in vivo, 336 h", "summary_of_the_method": "as §3"}, "Rattus norvegicus [6]": {"tested_on": "Rattus norvegicus", "test": "Neurotoxicity in Sprague-Dawley rat assessed as decreased activity at 1000 mg/kg administered via oral gavage as single dose after 4 to 24 hrs", "type": "toxicity, organism-based", "conditions": "in vivo", "summary_of_the_method": "(§5)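 Three groups of 10 rats (5M/5F) received a single dose by oral gavage of 100, 300 or 1000 mg/kg, and an untreated group served as control. Clinical signs of CNS effects were recorded at 4 and 24 h after treatment.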"}, "Rattus norvegicus [7]": {"tested_on": "Rattus norvegicus", "test": "Neurotoxicity in Sprague-Dawley rat assessed as tremors at 1000 mg/kg administered as single dose via oral gavage after 4 to 24 hrs", "type": "toxicity, organism-based", "conditions": "in vivo", "summary_of_the_method": "as §5"}, "Rattus norvegicus [8]": {"tested_on": "Rattus norvegicus", "test": "Elimination half life in Sprague-Dawley rat assessed as Tizoxanide level in plasma at 6.3 mg/kg, iv administered as single dose", "type": "ADME, organism-based", "conditions": "in vivo"}, "Rattus norvegicus [9]": {"tested_on": "Rattus norvegicus", "test": "Toxicity in Sprague-Dawley rat assessed as decrease in serum total albumin level at 75 mg/kg administered as oral gavage qd for 28 consecutive days followed by 2 weeks recovery period measured on day 43", "type": "organism-based", "conditions": "in vivo, 336 h", "summary_of_the_method": "as §3"}, "Rattus norvegicus [10]": {"tested_on": "Rattus norvegicus", "test": "Toxicity in Sprague-Dawley rat assessed as decrease in prothrombine time at 10 to 75 mg/kg administered as oral gavage qd for 28 consecutive days followed by 2 weeks recovery period measured on day 43", "type": "organism-based", "conditions": "in vivo, 336 h", "summary_of_the_method": "as §3"}, "Canis familiaris [11]": {"tested_on": "Canis familiaris", "test": "Drug metabolism in Beagle dog assessed as tizoxanide-glucuronide level in plasma administered orally as gelatin capsule once daily for 28 days measured on day 1 and 29", "type": "ADME, Canis lupus familiaris", "conditions": "po, 672 h", "summary_of_the_method": "(§6)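 Beagle dogs received the drug orally in a single gelatin capsule at 5, 15 or 25 mg/kg once daily for 28 consecutive days in a sub-acute toxicity study assessing systemic exposure.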"}, "Canis familiaris [12]": {"tested_on": "Canis familiaris", "test": "Cardiotoxicity in Beagle dog up to 25 mg/kg, po administered as gelatin capsule once daily for 28 days measured 1 hr post last dose on one of last 3 days of dosing", "type": "toxicity, organism-based, Canis lupus familiaris", "conditions": "in vivo", "summary_of_the_method": "as §6"}, "Rattus norvegicus [13]": {"tested_on": "Rattus norvegicus", "test": "Toxicity in Sprague-Dawley rat at 10 to 75 mg/kg administered as oral gavage qd for 28 consecutive days by ophthalmoscopic method", "type": "organism-based", "conditions": "in vivo", "summary_of_the_method": "as §4"}, "Rattus norvegicus [14]": {"tested_on": "Rattus norvegicus", "test": "Toxicity in Sprague-Dawley rat assessed as effect on respiratory rate by measuring breaths per minute at 100 to 1000 mg/kg administered as single dose via oral gavage", "type": "organism-based", "conditions": "in vivo", "summary_of_the_method": "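Respiratory safety study: conscious rats, 3 groups of 6 (3M/3F), given single oral-gavage doses of 100, 300 or 1000 mg/kg, with an untreated control group. Respiratory rate (breaths per minute), tidal volume and minute volume were recorded, and mortality was noted.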"}, "Canis familiaris [15]": {"tested_on": "Canis familiaris", "test": "Toxicity in Beagle dog assessed as effect on coagulation up to 25 mg/kg, po administered as gelatin capsule once daily for 28 days measured on day 29", "type": "organism-based, Canis lupus familiaris", "conditions": "in vivo, 672 h", "summary_of_the_method": "as §2"}, "Canis familiaris [16]": {"tested_on": "Canis familiaris", "test": "Toxicity in Beagle dog assessed as early death at 5 to 25 mg/kg, po administered as gelatin capsule once daily for 28 days measured on day 29", "type": "organism-based, Canis lupus familiaris", "conditions": "in vivo, 672 h", "summary_of_the_method": "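Sub-acute study in Beagle dogs: 5, 15 or 25 mg/kg/day given orally in a single gelatin capsule once a day for 28 consecutive days to assess systemic exposure and toxicity, with NOAEL determination.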"}, "Canis familiaris [17]": {"tested_on": "Canis familiaris", "test": "Toxicity in Beagle dog up to 25 mg/kg, po administered as gelatin capsule once daily for 28 days by ophthalmoscopic method", "type": "organism-based, Canis lupus familiaris", "conditions": "in vivo, 672 h", "summary_of_the_method": "as §2"}, "Canis familiaris [18]": {"tested_on": "Canis familiaris", "test": "Toxicity in Beagle dog assessed as organ weight up to 25 mg/kg, po administered as gelatin capsule once daily for 28 days", "type": "organism-based, Canis lupus familiaris", "conditions": "in vivo, 672 h", "summary_of_the_method": "as §2"}, "Rattus norvegicus [19]": {"tested_on": "Rattus norvegicus", "test": "Neurotoxicity in Sprague-Dawley rat assessed as decrease in pain response at 1000 mg/kg administered as single dose via oral gavage after 4 to 24 hrs", "type": "toxicity, organism-based", "conditions": "in vivo", "summary_of_the_method": "as §5"}, "Rattus norvegicus [20]": {"tested_on": "Rattus norvegicus", "test": "Toxicity in Sprague-Dawley rat assessed as increase in spleen to body weight ratio at 75 mg/kg administered as oral gavage qd for 28 consecutive days measured on day 29", "type": "organism-based", "conditions": "in vivo", "summary_of_the_method": "as §3"}, "Canis familiaris [21]": {"tested_on": "Canis familiaris", "test": "Toxicity in Beagle dog assessed as decrease in cholesterol level at 25 mg/kg, po administered as gelatin capsule once daily for 28 days followed by two weeks of recovery period", "type": "organism-based, Canis lupus familiaris", "conditions": "in vivo, 672 h", "summary_of_the_method": "as §2"}, "Rattus norvegicus [22]": {"tested_on": "Rattus norvegicus", "test": "Toxicity in Sprague-Dawley rat administered via oral gavage qd for 28 consecutive days", "conditions": "in vivo", "summary_of_the_method": "as §4"}, "Rattus norvegicus [23]": {"tested_on": "Rattus norvegicus", "test": "Neurotoxicity in Sprague-Dawley rat assessed as labored breathing at 1000 mg/kg administered as single dose via oral gavage after 4 to 24 hrs", "type": "toxicity, organism-based", "conditions": "in vivo", "summary_of_the_method": "as §5"}, "Rattus norvegicus [24]": {"tested_on": "Rattus norvegicus", "test": "Elimination half life in Sprague-Dawley rat assessed as Tizoxanide level at 6.3 mg/kg, iv administered as single dose", "type": "ADME, organism-based", "conditions": "in vivo"}, "Canis familiaris [25]": {"tested_on": "Canis familiaris", "test": "Toxicity in Beagle dog at 5 to 75 mg/kg, po administered as gelatin capsule qd for 28 consecutive days", "type": "organism-based, Canis lupus familiaris", "conditions": "in vivo"}, "Rattus norvegicus [26]": {"tested_on": "Rattus norvegicus", "test": "Cmax in Sprague-Dawley rat assessed as Tizoxanide-glucuronide level in plasma at 6 mg/kg, iv administered as single dose", "type": "ADME, organism-based", "parameters": "dose 6 mg/kg, route intravenous", "conditions": "in vivo", "summary_of_the_method": "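Rats in groups of three received one compound as a single oral dose (30 mg/kg) or a single intravenous injection (6 mg/kg), with four compounds studied separately. Serial blood samples were drawn at 5, 10, 15 and 30 min and at 1, 2, 4, 8, 23 and 24 h post-dose. Plasma parent drug and metabolites were quantified and PK parameters were derived.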"}, "Canis familiaris [27]": {"tested_on": "Canis familiaris", "test": "Drug metabolism in Beagle dog assessed as tizoxanide level in plasma administered orally as gelatin capsule once daily for 28 days measured on day 1 and 29", "type": "ADME, Canis lupus familiaris", "conditions": "po, 672 h", "summary_of_the_method": "as §6"}, "Rattus norvegicus [28]": {"tested_on": "Rattus norvegicus", "test": "Toxicity in Sprague-Dawley rat assessed as eosinophilic cytoplasmic bodies in leukocytes of duodenum at 75 mg/kg administered as oral gavage qd for 28 consecutive days followed by 2 weeks recovery period by microscopic method", "type": "organism-based", "conditions": "in vivo, 336 h", "summary_of_the_method": "as §3"}, "Plasma [29]": {"tested_on": "Plasma", "test": "Drug metabolism in Sprague-Dawley rat assessed as tizoxanide level in plasma administered via oral gavage qd for 28 consecutive days", "type": "ADME", "summary_of_the_method": "as §1"}},
  "data": [
    {"smiles": "CC(C)(C)[C@H](N)C(=O)Oc1ccccc1C(=O)Nc1ncc([N+](=O)[O-])s1.Cl", "values": [
      {"measurement": "Drug metabolism", "setting": "Plasma [1]", "value": "Dose-dependent effect"},
      {"measurement": "Activity", "setting": "Canis familiaris [2]", "value": "Non-Toxic"},
      {"measurement": "Activity", "setting": "Rattus norvegicus [3]", "value": "Toxic"},
      {"measurement": "Activity", "setting": "Rattus norvegicus [4]", "value": "Toxic"},
      {"measurement": "Activity", "setting": "Rattus norvegicus [5]", "value": "Toxic"},
      {"measurement": "Activity", "setting": "Rattus norvegicus [6]", "value": "Toxic"},
      {"measurement": "Activity", "setting": "Rattus norvegicus [7]", "value": "Toxic"},
      {"measurement": "beta t1/2", "setting": "Rattus norvegicus [8]", "value": 22.8, "unit": "min"},
      {"measurement": "Activity", "setting": "Rattus norvegicus [9]", "value": "Toxic"},
      {"measurement": "Activity", "setting": "Rattus norvegicus [10]", "value": "Toxic"},
      {"measurement": "Drug metabolism", "setting": "Canis familiaris [11]", "value": "Dose-dependent effect"},
      {"measurement": "Activity", "setting": "Canis familiaris [12]", "value": "Non-Toxic"},
      {"measurement": "Activity", "setting": "Rattus norvegicus [13]", "value": "Non-Toxic"},
      {"measurement": "Activity", "setting": "Rattus norvegicus [14]", "value": "Toxic"},
      {"measurement": "Activity", "setting": "Canis familiaris [15]", "value": "Non-Toxic"},
      {"measurement": "Activity", "setting": "Canis familiaris [16]", "value": "Non-Toxic"},
      {"measurement": "Activity", "setting": "Canis familiaris [17]", "value": "Non-Toxic"},
      {"measurement": "Activity", "setting": "Canis familiaris [18]", "value": "Non-Toxic"},
      {"measurement": "Activity", "setting": "Rattus norvegicus [19]", "value": "Toxic"},
      {"measurement": "Activity", "setting": "Rattus norvegicus [20]", "value": "Toxic"},
      {"measurement": "Activity", "setting": "Canis familiaris [21]", "value": "Non-Toxic"},
      {"measurement": "NOAEL", "setting": "Rattus norvegicus [22]", "value": 10, "unit": "mg/kg"},
      {"measurement": "Activity", "setting": "Rattus norvegicus [23]", "value": "Toxic"},
      {"measurement": "beta t1/2", "setting": "Rattus norvegicus [24]", "value": 22.8, "unit": "min"},
      {"measurement": "Activity", "setting": "Canis familiaris [25]", "value": "Non-Toxic"},
      {"measurement": "Cmax", "setting": "Rattus norvegicus [26]", "value": 7.89, "unit": "µg/mL"},
      {"measurement": "Drug metabolism", "setting": "Canis familiaris [27]", "value": "Dose-dependent effect"},
      {"measurement": "Activity", "setting": "Rattus norvegicus [28]", "value": "Non-Toxic"},
      {"measurement": "Drug metabolism", "setting": "Plasma [29]", "value": "Dose-dependent effect"}
    ]}
  ]
}
